In article PMC5743469 (Theranostics, 2018):
“Also recorded” adds a separate entry of the source. Ends that are not written are not given here.

Assays:
HSV-1 (F strain) = assay: Post-entry inhibition assay; format: cell-based; conditions: time of addition experiment, peptide added to cells at 5 μg/mL after HSV-1 infection
Vero cells [1] = assay: MTT cytotoxicity assay; format: cell-based, African green monkey; conditions: 48 h incubation, 0 to 200 μg/mL
In short: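 Vero cells were grown in MEM with 10% FBS at 37 ℃ and 5% CO2, seeded and cultured for 24 h. Medium was then replaced with fresh medium holding peptide at 0–200 μg/mL for 48 h at 37 ℃. MTT stock (5 mg/mL in PBS) was added for 4 h. Formazan was dissolved in DMSO for 10 min at room temperature and absorbance read at 570 nm.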

Vero cells [2] = assay: Cellular uptake and localization of FITC-labeled peptides; format: cell-based, African green monkey; conditions: N-terminus FITC-labeled peptide, 10 μg/mL, 24 h at 37 ℃; confocal microscopy and flow cytometry (average FITC intensity)

LWHHIWHFVHHLI-NH2 [Eval418-FH5] was tested. Which “inhibitory rate of plaque formation when added after HSV-1 infection” value (HSV-1 (F strain)) did it give?
Its value is 29.72%.

And the “CC50 (50% cytotoxicity concentration)” value (Vero cells [1])?
The value was 106.68 µg/mL.

And the “cellular uptake in Vero cells” value (Vero cells [2])?
The value was “significant cellular uptake; also recorded: considerable cellular uptake”.
